Bioassay records (PubChem BioAssay)
Compounds with a hit are over-represented: about 6.4% of the library has one in this group of screens.
PostGolgi ctrl – growth of the yeast control strain, post-Golgi counter-screen; efflux-deficient yeast background strain, growth absorbance A615, 16 h; inhibition, % at 10 µM; 5% of 98,000 active; AID 738
PLK1 inh – blocks human PLK1 kinase activity; P53350; recombinant PLK1 kinase, TR-FRET peptide phosphorylation; inhibition, % at 10 µM; 0.53% of 97,000 active;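 active = inhibition of 50% or more in the single-concentration screen; inactive = inhibition below 50%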;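 also: 0% = DMSO max control and 100% = H-89 dihydrochloride min control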
Target sequence (P53350 whole entry, looked up): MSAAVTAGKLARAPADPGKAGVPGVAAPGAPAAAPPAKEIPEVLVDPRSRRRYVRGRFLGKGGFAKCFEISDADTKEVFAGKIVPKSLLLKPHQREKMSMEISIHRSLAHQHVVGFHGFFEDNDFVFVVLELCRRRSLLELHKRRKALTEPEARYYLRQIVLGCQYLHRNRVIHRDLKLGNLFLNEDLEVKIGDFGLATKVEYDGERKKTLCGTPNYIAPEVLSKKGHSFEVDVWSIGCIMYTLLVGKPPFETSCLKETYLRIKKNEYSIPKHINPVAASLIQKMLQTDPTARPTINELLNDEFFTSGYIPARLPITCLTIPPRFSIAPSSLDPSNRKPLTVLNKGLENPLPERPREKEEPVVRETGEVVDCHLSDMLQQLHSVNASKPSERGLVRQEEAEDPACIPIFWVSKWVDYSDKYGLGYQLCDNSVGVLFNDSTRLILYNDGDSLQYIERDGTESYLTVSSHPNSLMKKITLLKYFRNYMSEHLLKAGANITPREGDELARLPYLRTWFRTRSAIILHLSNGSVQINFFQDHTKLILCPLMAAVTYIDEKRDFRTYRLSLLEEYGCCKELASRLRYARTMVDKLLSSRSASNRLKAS
HIV Rev-RRE inh – inhibitors of HIV-1 Rev-RRE RNA interaction | Rev peptide-RRE RNA binding, FRET | inhibition, % at 8 µM | 0.79% of 97,000 active | AID 704;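 active = inhibition above the screen-wide mean plus 3 SD, cut at about 35% in these data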;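 also: 0% = median DMSO wells and 100% = median Neomycin B control wells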
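Test system – labelled RRE RNA duplex and labelled Rev peptide · Signal – fluorescein-to-Cy5 FRET, 480 nm excitation · Evaluation – % inhibition of FRET ratio versus controls · Benchmarks – DMSO low control, neomycin B high control · Incubation – 5 min RNA-compound premix plus 15 min binding step, 25 °C · Medium – HEPES pH 7.5 salt buffer with EDTA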
PLK1 PBD inh – Plk1 (human) PBD binding inhibition; Plk1 PBD phosphopeptide binding, fluorescence polarization; inhibition, %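 (tested at about 20 µM)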; 0.13% of 97,000 active; AID 693; in the data active = inhibition above about 34%, passing the limit was not always enough
PostGolgi yeast – growth inhibition of a yeast mutant, post-Golgi transport screen. post-Golgi transport phenotypic cell assay. 0.9% of 98,000 active. inhibition, % at 10 µM;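 also: yeast cells grown in 1536-well plates; yeast grown about 18 h at 30C before absorbance read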
EphB4 ephrin blk – antagonists of human EphB4-ephrin-B2 interaction. 0.15% of 97,000 active. AID 720. P54760. EphB4 LBD / TNYL-RAW-Alexa532 peptide, fluorescence polarization. inhibition, % at 7 µM;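 active = inhibition above the screen-wide mean inhibition plus 3 SD, cut at about 15% in these data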;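 also: 0% = DMSO wells and 100% = excess unlabeled TNYL-RAW peptide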
An asterisk follows results filed as active; · = no result given; [ ] = remark or other dose. Rule as the data show it, unless noted: active = inhibition above about 30%; inactive = the rest.

SMILES	PostGolgi ctrl	PLK1 inh	HIV Rev-RRE inh	PLK1 PBD inh	PostGolgi yeast	EphB4 ephrin blk
COc1ccc(N(CC(=O)NCc2ccccc2)S(=O)(=O)c2c(C)nn(C)c2C)cc1	9	-11	2	-6	1	3
Cc1noc(NS(=O)(=O)c2ccc(N/C=C\C(=O)c3ccc4c(c3)OCO4)cc2)c1C	38*	4	6	-18	-7	0
N#CC1=C(N)SC(N)=C(C#N)C1c1cccc(O)c1	15	19	74*	-56	-18	5
CCOc1ccc(CN(C(=O)c2oc3cc(C)ccc3c2C)C2CCS(=O)(=O)C2)cc1 (centres undefined)	35*	-12	13	7	4	-5
CC1CCCN(C(=O)CSCC(=O)N=c2sc3ccccc3n2C)C1 (centres undefined)	14	-3	8	-4	19	4
O=c1c2ccccc2nc(-c2ccc(Br)cc2)n1Cc1ccccc1	52*	-13	4	-2	8	-6
CCOC(=O)c1c(-c2ccccc2)oc2ccc(OC)cc12	31*	0	9	6	24	-4
Cc1nnc(NC(=O)C2c3ccccc3Oc3ccccc32)s1	·	-11	8	21	·	7
O=S(=O)(Nc1nc2ccccc2nc1NCc1ccco1)c1cccs1	-1	-4	0	22	-13	-5
O=C(CSc1nnc(CNc2cccc(Cl)c2)o1)OC1CCCCC1	31*	-16	14	-3	25	3
CCOC(=O)N1CCC(NC(=O)C2CCN(C(=O)N3CCOc4ccccc43)CC2)CC1	0	55*	-3	18	-4	5
Cc1cccc2cc(CN(Cc3ccco3)C(=O)c3ccncc3)c(=O)[nH]c12	-4	-4	3	-4	-2	3
c1ccc(Oc2nc(Oc3ccccc3)nc(N3CCOCC3)n2)cc1	31*	1	5	16	5	1
C=CCn1c(SCC(=O)N2CCN(C(=O)c3ccco3)CC2)nc2sc(CC)cc2c1=O	-4	1	8	-25	3	0
CCOC(=O)c1ccc(N2C(=O)C3C(C2=O)C(C(=O)c2ccc(Cl)cc2)N2CCCC32)cc1 (centres undefined)	12	-11	66*	0	-1	-10
CCOC(=O)C1CCN(CC(O)COc2ccc(C(C)(C)CC)cc2)CC1 (centres undefined)	79*	·	·	·	87*	·
CCc1cccc(NC(=O)CS(=O)Cc2nc(-c3ccc(C)cc3)oc2C)c1 (centres undefined)	34*	-4	12	1	-10	2
O=C(COc1ccccc1)N1CCN(C(=O)Cc2ccccc2)CC1	8	-10	2	-1	0	-3
CN(C)C=Nc1c(Br)cc(Br)c2nonc12	6	-9	68*[fluorescence artefact?]	-46	14	-3
CCOc1cc(S(=O)(=O)Nc2ccccc2CC)ccc1Cl	59*	-12	19	7	11	3
CC(=O)NS(=O)(=O)c1cccnc1Nc1ccc(Cl)cc1	-3	-11	5	20	3	4
CN1C(=O)C2(Oc3ccccc3C3CC(c4ccccc4)=NN32)c2ccccc21 (centres undefined)	51*	-6	9	-2	-6	-3
NC(=O)c1sc2cc(C(F)(F)F)cnc2c1-c1cccs1	10	57*	4	7	3	-7
CCOC(=O)c1sc(C)c(C(=O)NCC(C)(C)CN(C)C)c1N	1	-9	4	-7	1	0
CC(C)(C)n1nnnc1C(c1cccc(C#N)c1)N1CCC(Cc2ccccc2)CC1 (centres undefined)	43*	-4	-1	8	-4	0
SMILES	PostGolgi ctrl	PLK1 inh	HIV Rev-RRE inh	PLK1 PBD inh	PostGolgi yeast	EphB4 ephrin blk
CCN(CC)c1nc(N)nc(N(c2ccccc2)c2ccccc2)n1	53*	-15	4	-10	-8	0
CCN(CC)CCNS(=O)(=O)c1ccc(OC)c(Br)c1	2	-15	9	6	2	-5
O=C(c1cccs1)N1N=C(c2ccccc2)CC1c1ccccc1 (centres undefined)	69*	-22	13	-1	1	-3
Cn1c(CC(=O)Nc2ccc(Cl)c(Cl)c2)nnc1SCC(=O)N1CCN(c2ccccc2)CC1	36*	-8	8	-4	3	-3
C=CCc1c(OC)ccc2ccc(=O)oc12	1	-5	4	26	-1	10
Cc1ccc(-c2nc(CSCC(=O)NCCN3CCN(Cc4ccccc4)CC3)c(C)o2)cc1	38*	-13	7	23	2	6
O=C(CSc1nc(-c2ccco2)cc(C(F)(F)F)n1)N1CCN(c2cccc(Cl)c2)CC1	·	-16	-2	-4	·	4
O=C(NCc1ccc2c(c1)OCO2)c1ccc(=O)[nH]c1	15	-12	6	-8	3	3
CCCc1nc(S(=O)(=O)Cc2ccc(Cl)cc2Cl)n[nH]1	11	-13	-1	-3	-10	-4
O=C1CN(c2ccccc2F)C(=O)CN1c1ccccc1F	37*	-7	6	5	13	-2
O=C(CN1C(=O)CSc2ccccc21)Nc1ccccc1C(=O)N1CCOCC1	6	·	·	·	10	·
O=C(NC(NC(=O)c1ccccc1)c1ccccc1)c1ccccc1	3	4	6	-13	-8	8
Cc1ccc(S(=O)(=O)NCCN=C(CN2CCOCC2)NS(=O)(=O)c2ccc(C)cc2)cc1	6	-3	2	3	-3	-1
CCOC(=O)C(NC(=O)c1ccccc1OCC)(Nc1ncccn1)C(F)(F)F (centres undefined)	23	-16	5	-2	2	2
Clc1ccc(OCc2nc(-c3ccncc3)no2)c(Cl)c1	37*	-3	13	-27	44*	-1
O=C(COc1ccc(S(=O)(=O)NC2CCCCC2)cc1Cl)NCc1ccc2c(c1)OCO2	17	-35	14	-3	-2	-1
O=C(NC1CCCC1)c1sc(=S)n2c1[nH]c(=O)c1ccccc12	51*	-1	5	12	4	6
CC1=C(C#N)C(Nc2ccc(Cl)cn2)(C(F)(F)F)C(=O)N1 (centres undefined)	9	-10	5	0	-2	8
Cn1c(=O)n(Cc2ccc(F)cc2)c(=O)c2c1nc1n2CCCN1Cc1ccccc1	45*	-12	2	5	2	3
Cc1ccc(Cc2cnc(NC(=O)c3cccs3)s2)cc1	41*	-10	15	-17	10	5
Cc1c(OC(=O)CNC(=O)OC(C)(C)C)ccc2c3c(c(=O)oc12)CCC3	4	-10	3	2	4	4
CCOC(=O)c1c(N)sc2c(OC)c(Br)ccc12	44*	-1	10	-1	16	-6
O=C(CSc1nc2ccccc2o1)Nc1cc(C(F)(F)F)ccc1N1CCOCC1	34*	-8	15	15	-7	0
Cc1cc(=O)[nH]c(-n2[nH]c(C)cc2=O)n1	4	-10	10	0	3	14
